Test [1] concerns ERα / PHB2 chromatin-remodelling complexes. The experiment in a line: Co-immunoprecipitation of chromatin-remodelling complexes in nuclear fractions. Type of test: cell-based, human. The settings on record: MCF-7 and KPL-3C cells, 24 h, E2 present. The method in brief:
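Lysed in 0.1% NP-40 buffer, precleared with normal IgG/Protein G Sepharose 3 h at 4 °C, then incubated with anti-ERα or anti-PHB2 (5 μg) 12 h at 4 °C. Complexes captured on Protein G 1 h, washed three times, resolved by SDS–PAGE and immunoblotted.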

Another test deals with Akt (S473). The test is described as follows: Immunoblot of Akt. The class given is cell-based, human. To be noted: MCF-7 and KPL-3C cells, E2-stimulated. The method in brief: (§1)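 Blots were run on nitrocellulose, blocked in 4% BlockAce for 1 h, probed with HRP secondary for 1 h and developed by ECL. Phospho-levels were quantified by densitometry. Representative of four independent experiments.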
For orientation: Immunoblotting shows a protein as a band on a membrane.

The test system of another test is p42/44 MAPK (T202/Y204). The test is described as follows: Immunoblot of p42/44 MAPK. The class given is cell-based, human. To be noted: MCF-7 and KPL-3C cells, E2-stimulated. The method in brief:
as §1

In test [2] the test system is ERα (S104/S106, S118, S167, S305 and Y537). The experiment in a line: Immunoblot of ERα phosphorylation. Type of test: cell-based, human. To be noted: MCF-7 and KPL-3C cells, at least 24 h. Put shortly: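 Blots were on nitrocellulose with HRP secondary and ECL detection. Site-specific ERα phosphorylation was quantified by densitometry and expressed as fold over untreated cells at 0 h. Mean±s.e.m.; experiments were run more than three times in triplicate.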

The subject of a further test is MCF-7 cells. The test is described as follows: Cell cycle assay by flow cytometry, MCF-7. Type of test: cell-based, human. The settings on record: MCF-7, 24 h.
Test [3] concerns MCF-7 xenograft in BALB/c nude mice. The experiment in a line: MCF-7 orthotopic xenograft tumour growth. Type of test: in vivo, mouse. The settings on record: daily 6 μg per day E2, MCF-7.
For a further test, the system named is BIG3 expression. The experiment in a line: BIG3 expression in MCF-7 cells. The class given is cell-based, human.
Test [4] has as its system ERE motif within intron 1 of the BIG3 gene. The test is described as follows: Luciferase assay, intronic ERE of BIG3. The class given is cell-based, human. To be noted: MCF-7.
The subject of test [5] is ERE within intron 1 of the BIG3 gene. The experiment in a line: ChIP on intronic ERE of BIG3. Type of test: cell-based, human. To be noted: MCF-7.
Test [6] deals with Akt, p42/44 MAPK and ERα phosphorylation. The test is described as follows: Immunoblot of phosphorylation in TAM-R MCF-7 and T47D cells. Type of test: cell-based, human. To be noted: tamoxifen alone or tamoxifen and E2. Put shortly:
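Proteins separated, blotted to nitrocellulose, blocked 1 h, probed, then HRP secondary 1 h and ECL. Akt, p42/44 MAPK and ERα phosphorylation quantified by densitometry; experiments repeated more than three times in triplicate.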

With `C[C@]12CC[C@@H]3c4ccc(O)cc4CC[C@H]3[C@@H]1CC[C@@H]2O` [E2, 17-estradiol], the “SRC-1 binding/recruitment to ERα” value in test [1] is on record as “recruited SRC-1 to ERα”. Besides, in the test with Akt (S473), the “Akt (S473) phosphorylation” value is listed as “clearly increased in a time-dependent manner”. Moreover, the “p42/44 MAPK (T202/Y204) phosphorylation” value in the test on p42/44 MAPK (T202/Y204) is listed as “clearly increased in a time-dependent manner”. In test [2], the “ERα phosphorylation at five sites” value was “clearly increased in response to E2 stimulation”. Further, in the test with MCF-7 cells, the “apoptotic (sub-G1) cell population” value is given as 0.17% and the “cell cycle distribution” value is on record as “population of cells in the G2/M phase increased”. Also, the “E2-induced tumour growth by E2 alone” value in [3] is “induced time-dependent growth of KPL-3C and MCF-7 tumours”. In addition, the “BIG3 expression after E2” value with BIG3 expression is given as “significantly upregulated in MCF-7 cells in a time-dependent manner”. Further, in test [4], the “luciferase activity, intronic ERE from BIG3” value was “robust luciferase activity”. For the same molecule, the “recruitment to intronic ERE of BIG3” value in test [5] was “recruitment of ERα and the co-activator SRC-1 was observed”.

For the molecule `CC/C(=C(\c1ccccc1)c1ccc(OCCN(C)C)cc1)c1ccccc1` [tamoxifen], in the test on MCF-7 cells, the “apoptotic (sub-G1) cell population” value stood at 0.91% and the “cell cycle distribution” value is listed as “population in the G1 phase increased”. Also, the “phosphorylation of Akt, p42/44 MAPK and ERα in TAM-R cells” value in test [6] is recorded as “enhanced in response to tamoxifen alone”. The “BIG3 expression after tamoxifen” value with BIG3 expression (real-time PCR and immunoblot) was “significant reduction in BIG3 expression at both the transcriptional and protein levels in a dose-dependent manner”.

(Values after PMC3791465 (Nature Communications, 2013).)
